This assay relates to Mycobacterium tuberculosis. Briefly: Antibacterial activity against replicating Mycobacterium bovis BCG measured at OD580 = 0.01. Conditions: variant bovis BCG. In kind it is functional. Summed up:
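Replicating organisms in the paper's earlier-described bacteriologic medium; 200 μL of cells at OD580 0.01 exposed to DMSO vehicle or drug in 96-well plates; growth read by optical density.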

The compound `CCCOC(=O)C1=C(C)CS[C@@H]2[C@H](NC(=O)COc3ccccc3)C(=O)N12` showed an MIC90 of more than 100 µg/mL.

The compound `CC1=C(c2nc(C)no2)N2C(=O)[C@@H](NC(=O)COc3ccccc3)[C@H]2SC1` returned an MIC90 of more than 100 µg/mL.
